Converted amounts (≈) assume the structure as drawn.
What was measured:
[1] = Solubility in buffers, Vaginal Fluid Simulant and organic solvents; format: physicochemical
Dynamic vapor sorption = format: physicochemical; conditions: 25°C/80% RH
Summary of the method: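 Test compound powder (about 7 mg) is dried at 0% RH for at least 2 h at 40 °C. Sorption then runs isothermally at 25 °C, with RH stepped from 0 to 90% and back to 0%.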

HIV-1 [2] = format: cell-based; conditions: 16 h pretreatment, drug removed before HIV exposure
HIV-1 [3] = format: cell-based; conditions: for Anti-HIV activity: drug present at constant levels throughout the HIV infection process, 48 h
HIV = conditions: cited from earlier work
Stability study = format: physicochemical; conditions: all test conditions: pH 3.0–9.0, 25, 40 or 65 °C, light, 0.02% hydrogen peroxide; up to 21 days
[4] = Human ectocervical tissue permeability study; format: in vitro ADME
[5] = In vitro cytotoxicity, MTT assay, CaSki cells; format: cell-based; conditions: human
Summary of the method: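 Cells are grown at 37 °C in 5% CO2 with 10% FBS and penicillin-streptomycin: A 431 in DMEM, CaSki in RPMI 1640. They are seeded at 1 × 10^4/well, grown 24 h, then exposed to 1 ng/ml–50 μg/ml compound for 24, 48 or 72 h. Fresh medium plus MTT (5 mg/ml solution) follows for 4 h. Formazan is dissolved in DMSO and read at 595 nm; n = 8.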

Caco-2 cell monolayers = experiment: Transport across Caco-2 cell monolayers; format: in vitro ADME, human
Summary of the method: (§1)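 Caco-2 cells (passages 27–32) are grown on 4.2 cm2 polycarbonate inserts and used on days 21–24 if TEER exceeds 600 Ωcm2. HBSS is buffered with […] (pH 5.5, 6.5) or HEPES (pH 7.4); monolayers are preincubated 20 min. The pH study uses 25 μg/ml apical, basolateral pH 7.4. Bidirectional runs use 2.5–250 μg/ml at pH 7.4. Incubation is 2 h at 37 °C with sampling to 120 min; HPLC gives Papp = (dQ/dt)/(A×C0); n = 3.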

[6] = Transport across Caco-2 cell monolayers; format: in vitro ADME, human; conditions: human; for Papp A→B at 2 h, 25 μg/ml: Caco-2, Papp (a–b)
Summary of the method: as §1

C#C[C@]1(CO)O[C@@H](n2cnc3c(N)nc(F)nc32)C[C@@H]1O [EFdA, 4′-Ethynyl-2-fluoro-2′-deoxyadenosine] showed a solubility at 120 h ([1]; PBS, pH 6) of 799 ± 8.7 µg/mL (≈ 2.73 mM), a solubility ([1]; Vaginal Fluid Simulant, pH 4.2) of 887 µg/mL (≈ 3.03 mM) and a solubility at 120 h ([1]; acid phthalate buffer, pH 3) of 1510 ± 68.4 µg/mL (≈ 5.14 mM). The solubility at 120 h ([1]; acid phthalate buffer, pH 4) was 1360 ± 48.3 µg/mL (≈ 4.63 mM), the solubility at 120 h ([1]; acid phthalate buffer, pH 4, aqueous buffer, thermodynamic from solid) was 1620 ± 55.9 µg/mL (≈ 5.53 mM) and the Change in solubility ([1]; from pH 6–9) was “no obvious change in solubility”. For the same compound, the “Change in solubility with increase in ionic strength” value ([1]; pH 7.0 and 9.0) was “statistically significant decrease”, the Moisture absorbed (Dynamic vapor sorption) was “approximately 10 % w/w” and the “Protective or memory effect” value (HIV-1 [2]) was “retained anti-HIV protection similar to that seen when EFdA was present throughout the infection”. For the same compound, the “Selectivity index (CC50/EC50)” value (HIV-1 [3]; cell-based studies) was “greater than 1 × 10^3”, the Anti-HIV activity (HIV-1 [3]) was “highly potent inhibitors” and the “Potency relative to UC781” value (HIV-1 [3]; drug present throughout infection) was “about two-fold more potent than UC781”. The EC50 (HIV) was about 0.07 nM, the Drug remaining (Stability study) was over 95% and the Papp at 6 h, 500 μg/ml ([4]; female, human, pH 7.4) was 0.834 ×10⁻⁶ cm/s. For the same compound, the “Tissue morphology after exposure” value ([4]; human ectocervical tissues pre- and post-treatment) was “lack of any significant morphological changes”, the CC50 at 48 h [5] was 47.8 ± 12.4 µg/mL (≈ 0.163 mM) and the CC50 at 72 h [5] was 41.1 ± 8.78 µg/mL (≈ 0.14 mM). For the same compound, the “Absorptive transport (a–b), drug in receptor compartment” value (Caco-2 cell monolayers; 2.5 μg/ml, pH 7.4, HPLC LOD 0.05 μg/ml) was “no EFdA was detected”, the “Papp (b-a), fold lower than low and medium concentration treatments” value (Caco-2 cell monolayers; high concentration group (250 μg/ml)) was “about 2 fold” and the Papp at 2 h ([6]; Caco-2) was under 1 ×10⁻⁶ cm/s. The efflux ratio at 2 h, 25 μg/ml ([6]; Caco-2) was 8.01, the efflux ratio at 2 h, 250 μg/ml ([6]; Caco-2) was 2.74 and the Papp A→B at 2 h, 25 μg/ml ([6]; apical pH 5.5, basolateral pH 7.4) was 0.367 ×10⁻⁶ cm/s. It also gave a Papp A→B at 2 h, 25 μg/ml ([6]; apical pH 6.5, basolateral pH 7.4) of 0.436 ×10⁻⁶ cm/s and a Papp A→B at 2 h, 250 μg/ml ([6]; Caco-2, pH 7.4, Papp (a–b), 250 μg/ml, pH 7.4 both sides) of 0.595 ×10⁻⁶ cm/s.

With CC(C)=CCOc1cc(NC(=S)c2ccoc2C)ccc1Cl [UC781, reference compound] the “Protective or memory effect” value (HIV-1 [2]) was “substantial diminution of anti-HIV protection” and the Anti-HIV activity (HIV-1 [3]) was “highly potent inhibitors”.
